HTRA1 inh – HTRA1 (human) protease inhibition; recombinant HTRA1, FP-rhodamine activity-based probe, fluorescence polarization; actives 0.5% (n = 340,000); AID 504803; inhibition, % at 5.96 µM; Q92743; in the data active means inhibition above about 36%;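 further: 0% = enzyme with DMSO and 100% = wells lacking enzyme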
Tn7 DDE FP – DD(E)-Tn7 binding inhibition, primary FP screen | P02675 | FP displacement of FITC-Tn7 peptide from fibrin DD(E); 0% = median of compound wells per plate | inhibition, % at 8.3 µM | actives 0.13% (n = 370,000);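 active means inhibition above the mean of compounds falling within the control limits plus 3 SD of them, cut at about 14% in these data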;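 further: 0% = plate median of compound wells and 100% = 10 µM Aha-Tn7 peptide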
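System: human fibrin DD(E); quantity: Fibrin-DD(E) at 2 µM final; also added: fluorescent Tn7 probe at 0.1 µM; compound dosing: single nominal test concentration of 8.3 µM per compound; schedule: 10 min preincubation, 3 h with tracer, room temperature; detection: fluorescence polarization of the labelled Tn7 tracer; repeats: one replicate per compound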
TCR CD3 inh – human TCR-CD3 binding inhibition | TAMRA-labeled TCR probe fluorescence, biochemical | inhibition, % at 9.4 µM | actives 0.37% (n = 360,000);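 further: recombinant mutant TCR 2C K166C tagged with TAMRA read by polarization; 0% = receptor in buffer alone and 100% = receptor with positive control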
mABHD4 FP – ABHD4 (mouse) inhibition, primary FP screen. Q8VD66. purified mABHD4, FP-Rh probe fluorescence polarization. inhibition, % at 8.92 µM. actives 0.54% (n = 370,000). AID 720543;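 active means inhibition exceeding the mean over every tested compound plus 3 SD, cut at about 30% in these data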;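 further: 0% = plate median of compound wells and 100% = S159A mutant with DMSO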
Target sequence (Q8VD66 whole entry, looked up): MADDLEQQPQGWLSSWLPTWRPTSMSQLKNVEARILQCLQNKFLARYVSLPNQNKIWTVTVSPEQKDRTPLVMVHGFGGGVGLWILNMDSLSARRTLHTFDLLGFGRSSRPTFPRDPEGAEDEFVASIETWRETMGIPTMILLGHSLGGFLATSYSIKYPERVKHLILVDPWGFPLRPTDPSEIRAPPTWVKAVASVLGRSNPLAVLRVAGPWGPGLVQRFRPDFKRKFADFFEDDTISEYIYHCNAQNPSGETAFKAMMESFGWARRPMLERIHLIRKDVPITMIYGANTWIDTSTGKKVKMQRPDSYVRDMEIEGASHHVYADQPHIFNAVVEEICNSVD
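Test system: mABHD4 protein | Buffer or medium: HEPES pH 7.0 buffer, 150 mM NaCl, 0.01% Pluronic F-127 | Probe or stimulus: FP-Rh fluorescent activity-based probe, added after compound pre-incubation | Timing: Pre-incubation 45 min, probe exposure 60 min, at 25 °C | Technique: Fluorescence polarization, excitation 525 nm, emission 598 nm, BODIPY TMR filters | Repeats: Single well per compound (singlicate)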
SIAE primary – blocks human sialic acid acetylesterase | inhibition, % at 9.66 µM | actives 0.69% (n = 370,000) | SIAE FP-Rh probe binding, fluorescence polarization | Q9HAT2;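 active means inhibition above a cutoff: mean of compounds within the control limits plus 3 SD of those, cut at about 17% in these data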;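 further: 0% = plate median of compound wells and 100% = probe without SIAE protein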
DDE Tn6 FP inh – DD(E)-Tn6 binding inhibition, primary FP screen | P02675 | Fibrin DD(E) TRITC-Tn6 fluorescence polarization displacement | inhibition, % at 8.3 µM | actives 0.21% (n = 370,000) | AID 720509;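 active means inhibition above a per-campaign cutoff: mean of compounds within control limits plus 3 SD, cut at about 15% in these data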;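 further: 0% = median of all compound wells on the plate and 100% = blocking peptide control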
BSA TAMRA ctr – counter-screen for TCR-CD3 interaction inhibitors: BSA probe; shares compounds with TCR CD3 inh; TAMRA-labeled BSA probe fluorescence counterscreen; inhibition, % at 9.4 µM; actives 10% (n = 1,200); in the data active means inhibition above about 23%;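 further: 0% = buffer low control and 100% = reference high control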
TCR-CD3 inh conf – confirmation of human TCR-CD3 interaction inhibitors. shares compounds with TCR CD3 inh. TAMRA-labeled TCR probe fluorescence binding assay. inhibition, % at 9.4 µM. actives 48% (n = 1,200). AID 652036
The depositor's hits bear a star; · = no result given. Sampled rows, rich in hits. Any-hit rate of the full collection: about 1.8%. Unless noted, no stated cut-off is given here; in the data, active means inhibition above about 19%; inactive means the rest.

SMILES	HTRA1 inh	Tn7 DDE FP	TCR CD3 inh	mABHD4 FP	SIAE primary	DDE Tn6 FP inh	BSA TAMRA ctr	TCR-CD3 inh conf
COc1ccc(Cl)cc1C(=O)NC(=S)Nc1cc(-c2nc3ccccc3[nH]2)ccc1C	-108.0	6.8	46.7*	-71.5	-117.4	-8.5	-3.6	3.2
CCN(CC)C(=O)CSc1ncnc2c(-c3cccs3)nsc12	-31.8	-2.9	19.9*	4.6	-4.9	2.2	-4.1	11.5
CC(C)C[C@H]1CN=C(N(C)C)N1CCCCc1ccccc1	3.0	-0.9	2.8	-2.4	5.8	10.2	·	·
COc1ccc(-c2nnc(SCc3c(F)cccc3F)n2N)cc1	·	-0.3	·	4.5	-4.5	-2.6	·	·
Cn1c(SCC(=O)N/N=C/c2cc([N+](=O)[O-])ccc2O)nnc1-c1ccccc1	7.7	0.7	20.7*	5.3	4.7	2.8	-4.4	14.4
COc1cc(C2C3=C(CC(C)(C)CC3=O)NC3=C2C(=O)c2ccccc23)ccc1O (stereo not drawn)	17.8	3.0	6.7	19.3	16.0	7.9	·	·
C[C@H]1CN([C@@H](C)CO)C(=O)c2cccc(NC(=O)Nc3ccc(C(F)(F)F)cc3)c2O[C@@H]1CN(C)Cc1ccc(Cl)c(Cl)c1	-80.0	-5.3	10.7	-53.8	-49.3	-2.5	·	·
O=C(CN1CCOCC1)N(c1ccccc1)c1ccc2ccccc2c1	-8.1	-0.1	-4.9	-2.1	-2.2	-4.1	·	·
O=C(COC(=O)c1ccc(F)cc1)Nc1ccccc1N1CCOCC1	6.7	2.0	1.4	-0.2	11.4	5.5	·	·
COc1ccc(C(=O)NC(=S)NNC(=O)c2ccc(O)cc2)cc1[N+](=O)[O-]	4.2	-3.5	28.1*	13.4	3.3	-5.4	-1.9	27.6*
Cc1cc2oc3ccc(NCCCn4ccnc4)cc3c(=O)c2cc1C	2.5	-13.1	35.0*	12.6	-8.4	-8.7	1.4	20.3*
COC(=O)C1CN(Cc2ccc(OC)cc2)CCS(=O)(=O)N1Cc1cn(Cc2ccc(C)cc2)nn1 (stereo not drawn)	·	0.2	·	-0.3	-0.6	-4.3	·	·
CC(C)(C)c1ccc(S(=O)(=O)NCC2CCN(C(=O)C(=O)c3cccs3)CC2)cc1	·	3.4	6.0	-0.5	1.2	6.3	·	·
O=C(O)c1ccc(-n2cccc2/C=N\NC(=O)c2cc3cc(Br)ccc3o2)cc1	-17.0	-2.9	28.7*	-2.3	-3.4	-10.9	-5.6	37.4*
COc1cccc2c(SCC(=O)N/N=C/c3ccc(O)c(O)c3)cc(C)nc12	·	-5.3	44.8*	28.9	5.0	-6.8	-13.9	78.7*
CCOc1ccc(Br)cc1S(=O)(=O)Nc1ccc(C(=O)OCC(=O)Nc2ccc(C#N)cc2)cc1	-64.0	0.8	33.3*	-16.0	-11.7	3.4	26.0*	33.8*
O=C(O)CC(C(=O)O)N1C(=O)/C(=C/c2ccc(-c3nc4ccccc4s3)o2)SC1=S (stereo not drawn)	15.5	-2.0	21.8*	38.4*	3.8	-11.7	-15.1	26.0*
Cc1ccc(-c2csc3nc4ccc(C(=O)NCCO)cc4c(=O)n23)cc1	-6.2	0.2	8.0	-2.4	-6.2	0.2	·	·
COc1ccc(NC(=O)CSc2sc3c(O)cc(=O)[nH]c3c2C#N)c(OC)c1	-7.4	0.6	28.7*	4.8	-3.9	-13.0	-5.8	20.1*
CC(=O)Nc1cccc(NC(=O)COc2ccccc2C)c1	7.5	1.4	21.4*	0.3	0.0	-2.0	2.7	-0.4
O=C(O)c1cccc(N2C(=O)/C(=C/c3ccc(SCc4ccc(Cl)cc4)o3)SC2=S)c1	0.7	2.0	19.6*	32.2*	-5.1	-7.8	-15.6	6.9
O=C(O)c1cc(Cl)c2c(c1)[C@@H]1C=CC[C@@H]1[C@H](c1ccc(S(=O)(=O)N3CCOCC3)cc1)N2	22.7	·	·	·	·	·	·	·
O=C(N/N=C/c1cc([N+](=O)[O-])ccc1O)c1c[nH]c2ccccc12	5.0	4.9	20.9*	2.5	7.1	0.2	-6.2	13.6
COc1ccc(OC)c(/C=N/NC(=O)c2cc3c(OC)cc(OC)cc3[nH]2)c1	-6.5	1.8	3.3	3.2	7.0	-7.2	·	·
CCN(CC)S(=O)(=O)c1ccc(NC(=O)C2c3ccccc3Oc3ccccc32)cc1	-77.2	-4.3	45.5*	-38.7	-98.8	-7.6	-0.4	1.7
SMILES	HTRA1 inh	Tn7 DDE FP	TCR CD3 inh	mABHD4 FP	SIAE primary	DDE Tn6 FP inh	BSA TAMRA ctr	TCR-CD3 inh conf
COC(=O)[C@]12C[C@H](CC(=O)N3CCCCC3)C(=O)N(CCC3=CCCCC3)C1=C[C@H](C1CCCC1)O[C@@H]2C	·	6.0	·	-14.6	-2.0	-13.8	·	·
CCN(CC)S(=O)(=O)c1ccc(NC(=O)Nc2cccc(C(F)(F)F)c2)cc1	-133.1	-4.7	81.2*	-235.1	-335.0	-7.7	24.0*	53.5*
CCCC[C@@H]1C(=O)N2N=Cc3cc4ccccc4cc3[C@H]2N2N=Cc3cc4ccccc4cc3[C@@H]12	·	8.2	·	-6.4	-7.3	-0.7	·	·
CS(=O)(=O)N(Cc1ccc(C(=O)NN=C2CCCCCC2)cc1)c1ccccc1	-18.5	-3.3	32.6*	12.1	-7.9	-7.9	0.4	-2.0
COC(=O)[C@H](C(C)C)N1Cc2nnn(Cc3ccc(C)cc3)c2-c2ccccc2S1(=O)=O	·	4.0	·	1.5	-0.7	1.0	·	·
COc1ccc(C(=O)NNC(=S)NC(=O)c2cccc([N+](=O)[O-])c2)cc1	12.7	2.7	20.6*	12.7	11.9	3.8	-5.1	28.5*
O=[N+]([O-])c1ccc(N=Nc2c(O)[nH]c3ccc(F)cc23)cc1	0.2	-6.2	-4.8	5.0	-12.4	-0.5	·	·
COc1ccc(F)cc1-c1cc(C(C)=O)c2n(c1=O)CCC2	·	7.3	·	-1.1	9.0	5.7	·	·
Oc1c(C=Nc2cccc3cccnc23)sc2ccccc12	·	-43.9	28.5*	-66.2	-2.9	9.6	60.1*	27.6*
CC(C)C[C@H](NC(=O)c1nc[nH]c1C(=O)N1CCC(C)CC1)C(=O)OC(C)(C)C	4.1	1.6	-1.6	-5.8	-1.1	-2.9	·	·
O=C(N/N=C/c1cccc([N+](=O)[O-])c1)c1c[nH]c2ccccc12	-17.3	-0.7	-1.5	-3.7	-4.3	-5.8	·	·
O=C1NN=COc2ccccc21	6.0	4.0	21.1*	-2.9	-4.1	4.3	-12.2	11.2
Nc1nnc(CC(=O)N/N=C\c2cc([N+](=O)[O-])ccc2O)s1	3.5	-0.6	35.8*	24.0	0.9	-1.6	-5.9	25.4*
CCn1c(C)nc2cc(C(=O)NNC(=S)NC(=O)c3ccc(OC)cc3)ccc21	0.0	3.2	35.6*	-4.2	1.6	2.2	-0.9	31.6*
